Key:
MS2 coat protein [1] = test: apparent Kd, MS2 coat protein; higher = weaker binding; RNA-MaP array
How it was run: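 On an Illumina sequencing chip, sequenced DNA templates served for transcription of the designed RNAs, which were then bound at room temperature by fluorescently labeled MS2 coat protein at 1.5 nM to 3 μM, with or without input ligand. Apparent Kd is the median of the fits to each cluster's binding curve. Only designs measured on at least 10 clusters were kept.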

MS2 coat protein [2] = test: apparent Kd, MS2 coat protein; higher = weaker binding; RNA-MaP array; FMN 200 µM where present
How it was run: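 In 100 mM Tris-HCl pH 7.5, 80 mM KCl, 4 mM MgCl2, BSA, DTT, yeast tRNA and Tween-20, SNAP-549-labelled MS2 coat protein was titrated from 0.7 or 1.5 nM, doubling to 3 µM, over designs transcribed by stalled E. coli RNA polymerase on Illumina sequencing-chip clusters. This was done first without ligand, then with ligand held constant. After green signal was normalised to red-channel RNA signal and control-cluster median Fmax, the apparent Kd was taken as the median of filtered per-cluster binding-curve fits.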

[3] = designed as: OFF switch for flavin mononucleotide, no ligand
[4] = ligand present: flavin mononucleotide, designed as: OFF switch for flavin mononucleotide
[5] = designed as: ON switch for flavin mononucleotide, no ligand
[6] = ligand present: flavin mononucleotide, designed as: ON switch for flavin mononucleotide

Row | Sequence | apparent Kd (MS2 coat protein [1]; [3]) [µM] | apparent Kd (MS2 coat protein [1]; [4]) [µM] | also measured
1 | GCUAGACAUGAGGAUCACCCAUGUGAGGAUAUUAGCCAAUCGAGUAAUCCGCUAUAGUUAAGAAGGCACGUGAU | 0.0167 | 0.016 | –
2 | UCUCGUGUGAAGGAUAUAGAUAUUUAACAAAAGCUAGAAGGUCAAACAUGAGGAUCACCCAUGUUUACAUAGGA | 0.00877 | 0.0109 | –
3 | AAACGGUAAGGAUAUCCACCAGGAUUGGAGCCACCUAAUUCGGAGAAGGUACAUGAGGAUCACCCAUGUCGGGU | 0.146 | 0.124 | –
4 | GGGUAACAUGAGGAUCACCCAUGUGAGGAUAUCCAUUGUUGGCGACCGGUACGACCACGGAGAAGGCACAGUUC | 0.035 | 0.0695 | –
5 | GUCAUUCAAGUGAGGAUAUCUGCGAUGCCGAAAGGAGAGAAGGCACAUGAGGAUCACCCAUGUGGUGUUUAUAU | 0.0345 | 0.0574 | –
6 | UCAUCGAGAGAGGAUAUCGUAGCAAUUCACCAGCGAGAAGGCUCGACAUGAGGAUCACCCAUGUGGCUCCGCUU | 0.0242 | 0.0736 | –
7 | CGGAAACAUGAGGAUCACCCAUGUGUAGAAAAGACAGGAUAUGACAAGGGCUUGAAGUGCUCAGAAGGGUCUGGAC | – | – | apparent Kd (MS2 coat protein [1]; [5]): 0.0154 µM; apparent Kd (MS2 coat protein [1]; [6]): 0.0112 µM
8 | ACUGAUUAUGUGAGGAUAUCGCUUUCAGGCAGAAACGAGAAGGCACAUGAGGAUCACCCAUGUUACGUCCACUG | 0.00664 | 0.00956 | –
9 | AGCUAUUCGGGUAAGGAUAUCGAUGUUGUUACAUGAGGAUCACCCAUGUUGCUCGACAUCAGUGACGAGAAGGUACAGCGUGGUAU | – | – | apparent Kd (MS2 coat protein [1]; [5]): 0.00889 µM; apparent Kd (MS2 coat protein [1]; [6]): 0.00879 µM
10 | AAAAUACAUGAGGAUCACCCAUGUCGCAAAUGCAUAGGAUAUGAUGAUGCUAAACACGCAUCAGAAGGAUGUAGAA | – | – | apparent Kd (MS2 coat protein [1]; [5]): 0.0109 µM; apparent Kd (MS2 coat protein [1]; [6]): 0.00952 µM
11 | GCACCGCGAGGAUAUACUCUGGCUAUAAUACCAUAUGACAAACAUGAGGAUCACCCAUGUAGAAGGCGCGAUGU | 0.0104 | 0.0142 | –
12 | AGACACAUGAGGAUCACCCAUGUACACGAGCGAGGACCGGUACGGCCGCCACUCGUCCAAGCAACUAAUGAGACUCGUAAGAUGG | – | – | apparent Kd (MS2 coat protein [1]; designed as: ON switch for tryptophan, no ligand): 0.0246 µM; apparent Kd (MS2 coat protein [1]; ligand present: tryptophan, designed as: ON switch for tryptophan): 0.0293 µM
13 | CCCUCUUUAUAGGAUAUGUAGACCAUGGGACAAACAGAAGGAUAGACAUGAGGAUCACCCAUGUGGGAAAACUU | 0.0318 | 0.0305 | –
14 | AAUACAGCUACGGCCGCCACUUUAACUUGGUAUGGGUCCUUCACAAACAUGAGGAUCACCCAUGUAAGGACCGGGUAGCCUUGUU | – | – | apparent Kd (MS2 coat protein [1]; designed as: OFF switch for tryptophan, no ligand): 0.0211 µM; apparent Kd (MS2 coat protein [1]; ligand present: tryptophan, designed as: OFF switch for tryptophan): 0.035 µM
15 | AGCAAGACCGAGUCCAAUAACAUGAGGAUCACCCAUGUGUUCGAGGAUAUUAGGACUGAUGGGACUAAGAAGGCGAUCCCUUGU | – | – | apparent Kd (MS2 coat protein [1]; [5]): 0.0465 µM; apparent Kd (MS2 coat protein [1]; [6]): 0.0372 µM
16 | UGUUUGCAAAGAGGAUAUUGGCCAACUGCUGGACAAGAAGGCUUUUAACAAGAUCCUUACAUGAGGAUCACCCAUGUUAGCGUA | 0.0693 | 0.115 | –
17 | CGGAAUUCAGGAUAUGGCAUAUCCUACAUGAGGAUCACCCAUGUAUGACCCGUGUGCCGGCCAGAAGGGAACGCUG | 0.0108 | 0.012 | –
18 | CCGGCAACGUAAGGAUAUGAUUCGCGUCUUGACAUGAGGAUCACCCAUGUAACUGUCGAAAUGGCUCAGAAGGUACCAGUGCCC | – | – | apparent Kd (MS2 coat protein [1]; [5]): 0.0267 µM; apparent Kd (MS2 coat protein [1]; [6]): 0.0179 µM
19 | ACAGACAAGUAGAAGGCAAUGAGGAGUGAAAAUUGAGGAUAUACCAGCAUGAGUGCCUACAUGAGGAUCACCCAUGUGUAGAUU | 0.388 | 0.395 | –
20 | UGUGCGUAUGUGAGGAUAUGCUGGUCCUUGGAUCAGCAGAAGGCACAUGAGGAUCACCCAUGUGGUGUCGUACC | – | – | apparent Kd (MS2 coat protein [2]; [3]): 0.314 µM; apparent Kd (MS2 coat protein [2]; [4]): 0.048 µM
21 | CUGGUUGUCGUAGGAUAUGUAGGAUAUUCCUACAUGAGGAUCACCCAUGUUCGCAUGGAAGAAGGACAGAAGGACGAUGACCAC | – | – | apparent Kd (MS2 coat protein [2]; [5]): 0.93 µM; apparent Kd (MS2 coat protein [2]; [6]): 0.0232 µM
22 | AUAUAUAUAUCAGGAUAUGGACAGGCCUGUUCGUAUUGAGACAGUAACAUGAGGAUCACCCAUGUCCAGAAGGGAUAUAUAUAU | – | – | apparent Kd (MS2 coat protein [2]; [3]): 0.0932 µM; apparent Kd (MS2 coat protein [2]; [4]): 0.0551 µM
23 | UGAUAGGACACAGGAUAUACGUCCUAGAGAUACUAGGAAAGUUUCCUCACAUGAGGAUCACCCAUGUAGAAGGGUGUCCUAUCU | – | – | apparent Kd (MS2 coat protein [2]; [3]): 0.00993 µM; apparent Kd (MS2 coat protein [2]; [4]): 0.222 µM
